Laboratory results: ChEMBL document CHEMBL4304743, “Discovery of ( E)- N1-(3-Fluorophenyl)- N3-(3-(2-(pyridin-2-yl)vinyl)-1 H-indazol-6-yl)malonamide (CHMFL-KIT-033) as a Novel c-KIT T670I Mutant Selective Kinase Inhibitor for Gastrointestinal Stromal Tumors (GISTs)” (J Med Chem, 2019)
Calls of active or inactive are those of the source. The rule behind the calls is not given here.

Assays:
[1] = Half-life in mouse at 1 mg/kg, iv measured after 2 to 720 mins by LC-tandem mass spectrometry analysis; format: ADME, organism-based; details: in vivo
Method in brief: (§1)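 Mice dosed 1 mg/kg i.v. or 10 mg/kg p.o.; plasma drug levels by LC-MS/MS, parameters by noncompartmental analysis; values not from triplicate testing.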

[2] = Half-life in mouse at 10 mg/kg, po measured after 5 to 720 mins by LC-tandem mass spectrometry analysis; format: ADME, organism-based; details: in vivo; method in brief: as §1
[3] = system: Mus musculus; test: Inhibition of ERK phosphorylation at T202/Y204 residue in tumor of human GIST5R cells xenografted in nude mouse at 100 mg/kg, po administered as single dose and measured after 2 hrs; format: functional, organism-based
Method in brief: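 Female nu/nu mice bearing subcutaneous GIST-5R tumors (cells in Matrigel, right flank) given one oral dose of 100 mg/kg in 0.5% methylcellulose/0.4% Tween80. Tumors collected over a 2 h time course. p-c-KIT, p-ERK and p-AKT measured alongside plasma drug levels.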

[4] = Cmax in mouse at 1 mg/kg, iv measured after 2 to 720 mins by LC-tandem mass spectrometry analysis; format: ADME, organism-based; parameters: dose 1 mg/kg, route intravenous; details: in vivo; method in brief: as §1
[5] = Apparent volume of distribution in mouse at 1 mg/kg, iv measured after 2 to 720 mins by LC-tandem mass spectrometry analysis; format: ADME, organism-based; details: in vivo, read-out: Vz; method in brief: as §1
[6] = system: Mast/stem cell growth factor receptor Kit (Homo sapiens), P10721 [V559D,T670I]; test: Inhibition of TEL fused c-KIT T670I/V559D double mutant (unknown origin) transfected in mouse BAF3 cells assessed as growth inhibition after 72 hrs by CCK8 assay; format: cell-based
Sequence of Mast/stem cell growth factor receptor Kit (Homo sapiens), P10721 [V559D,T670I] (P10721 whole entry V559D/T670I, the tested form may be a part): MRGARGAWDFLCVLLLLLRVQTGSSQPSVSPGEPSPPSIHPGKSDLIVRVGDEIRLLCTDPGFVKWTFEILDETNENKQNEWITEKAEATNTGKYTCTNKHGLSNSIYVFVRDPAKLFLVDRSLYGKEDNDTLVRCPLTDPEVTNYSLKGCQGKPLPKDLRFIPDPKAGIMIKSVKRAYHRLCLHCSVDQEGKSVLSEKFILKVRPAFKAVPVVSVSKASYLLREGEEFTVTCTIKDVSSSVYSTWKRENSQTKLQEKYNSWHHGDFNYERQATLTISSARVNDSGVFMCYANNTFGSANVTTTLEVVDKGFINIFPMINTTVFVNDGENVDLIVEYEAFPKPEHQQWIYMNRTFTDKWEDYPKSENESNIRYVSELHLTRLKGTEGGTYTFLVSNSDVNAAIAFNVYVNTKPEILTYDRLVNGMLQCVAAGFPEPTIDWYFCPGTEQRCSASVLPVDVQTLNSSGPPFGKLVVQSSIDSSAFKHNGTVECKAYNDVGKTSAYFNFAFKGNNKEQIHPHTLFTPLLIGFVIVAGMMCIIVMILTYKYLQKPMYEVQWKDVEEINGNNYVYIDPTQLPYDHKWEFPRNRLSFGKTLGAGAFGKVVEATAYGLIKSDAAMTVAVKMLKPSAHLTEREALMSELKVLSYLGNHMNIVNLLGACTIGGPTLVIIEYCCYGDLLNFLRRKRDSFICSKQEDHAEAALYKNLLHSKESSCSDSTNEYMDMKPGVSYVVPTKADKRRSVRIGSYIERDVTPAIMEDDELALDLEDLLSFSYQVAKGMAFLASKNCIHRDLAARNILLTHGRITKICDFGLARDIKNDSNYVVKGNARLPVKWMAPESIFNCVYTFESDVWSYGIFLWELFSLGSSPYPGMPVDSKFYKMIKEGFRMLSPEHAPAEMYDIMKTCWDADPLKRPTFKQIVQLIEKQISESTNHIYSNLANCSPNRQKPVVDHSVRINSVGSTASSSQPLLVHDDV
Method in brief: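 Tel-c-KIT-transformed BaF3 lines (IL-3 independent) kept in RPMI 1640 with 10% FBS, 2% L-glutamine and pen/strep. Cells at 1.5 to 5 × 10^4 cells/mL mixed with graded compound and incubated 72 h at 37 °C, 5% CO2. Viability by CCK-8 absorbance at 450 nm, normalized to DMSO. GI50 from dose–response fit.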

[7] = Selectivity ratio, ratio of inhibition of wild type TEL fused c-KIT (unknown origin) transfected in mouse BAF3 cells assessed as growth inhibition to inhibition of TEL fused c-KIT T670I mutant (unknown origin) transfected in mouse BAF3 cells assessed as growth inhibition; parameters: species or system Homo sapiens
Method in brief: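 IL-3 independent BaF3 cells stably expressing tel-c-KIT wt or tel-c-KIT T670I, grown in RPMI 1640 with 10% FBS, 2% L-glutamine, 37 °C, 5% CO2. Suspension cells at 1.5 to 5 × 10^4 cells/mL mixed with serial compound dilutions and incubated 72 h. Viability read by CCK-8 absorbance at 450 nm, normalized to DMSO; GI50 from curve fit. Selectivity is wt GI50 over T670I GI50.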

[8] = target: Mast/stem cell growth factor receptor Kit (Homo sapiens, UniProt P10721, T670I); test: Inhibition of TEL fused wild type c-KIT T670I mutant (unknown origin) transfected in mouse BaF3 cells assessed as reduction in phosphorylation at Y703 residue after 2 hrs by Western blot analysis; format: cell-based
Sequence of Mast/stem cell growth factor receptor Kit (P10721 26-976 T670I limits assumed): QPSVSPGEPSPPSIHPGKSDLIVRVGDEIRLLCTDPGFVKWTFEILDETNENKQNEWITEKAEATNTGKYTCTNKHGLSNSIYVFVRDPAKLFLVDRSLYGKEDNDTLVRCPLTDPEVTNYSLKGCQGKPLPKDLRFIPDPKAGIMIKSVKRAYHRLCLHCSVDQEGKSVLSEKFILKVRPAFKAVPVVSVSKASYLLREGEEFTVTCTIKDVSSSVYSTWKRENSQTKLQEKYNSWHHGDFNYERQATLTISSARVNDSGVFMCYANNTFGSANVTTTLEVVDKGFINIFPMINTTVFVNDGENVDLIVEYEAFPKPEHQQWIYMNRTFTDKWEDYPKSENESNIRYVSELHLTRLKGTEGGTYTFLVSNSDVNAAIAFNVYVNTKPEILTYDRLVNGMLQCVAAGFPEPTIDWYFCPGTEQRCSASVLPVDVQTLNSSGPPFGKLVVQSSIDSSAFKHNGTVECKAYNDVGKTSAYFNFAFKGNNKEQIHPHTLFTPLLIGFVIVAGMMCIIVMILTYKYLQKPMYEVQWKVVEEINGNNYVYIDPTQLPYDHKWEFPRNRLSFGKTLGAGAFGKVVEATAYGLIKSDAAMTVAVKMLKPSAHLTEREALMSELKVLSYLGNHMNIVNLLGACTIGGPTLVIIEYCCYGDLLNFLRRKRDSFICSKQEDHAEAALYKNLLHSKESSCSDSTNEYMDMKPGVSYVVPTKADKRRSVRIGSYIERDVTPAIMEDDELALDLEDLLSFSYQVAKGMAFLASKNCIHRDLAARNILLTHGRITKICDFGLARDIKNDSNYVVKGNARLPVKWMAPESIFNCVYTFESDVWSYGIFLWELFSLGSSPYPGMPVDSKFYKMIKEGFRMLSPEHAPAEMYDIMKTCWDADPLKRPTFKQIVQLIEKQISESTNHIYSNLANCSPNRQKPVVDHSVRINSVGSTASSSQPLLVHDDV

SMILES: O=C(CC(=O)Nc1ccc2c(/C=C/c3ccccn3)n[nH]c2c1)Nc1cccc(F)c1
- half-life [1]: 4.9 h
- half-life [2]: 1.6 h
- inhibition [3]: inactive
- Cmax [4]: 3020 ng/mL
- Vd [5]: 5.7 L/kg
- GI50 [6]: 122 nM
- RatioGI50 [7]: 26
- EC50 [8]: 77 nM
